Data on 1 compound can be found in ChEMBL document CHEMBL4304782, “Antioxidant, Anti-inflammatory, and Neuroprotective Effects of Novel Vinyl Sulfonate Compounds as Nrf2 Activator” (ACS Med Chem Lett, 2019).

Active and inactive are the calls of the source. The calls are words filed in the database; no cut-off is given here.

Test [1] addresses T1, Nuclear factor erythroid 2-related factor 2 (Mus musculus) (UniProt Q60795).
T1 sequence (whole entry): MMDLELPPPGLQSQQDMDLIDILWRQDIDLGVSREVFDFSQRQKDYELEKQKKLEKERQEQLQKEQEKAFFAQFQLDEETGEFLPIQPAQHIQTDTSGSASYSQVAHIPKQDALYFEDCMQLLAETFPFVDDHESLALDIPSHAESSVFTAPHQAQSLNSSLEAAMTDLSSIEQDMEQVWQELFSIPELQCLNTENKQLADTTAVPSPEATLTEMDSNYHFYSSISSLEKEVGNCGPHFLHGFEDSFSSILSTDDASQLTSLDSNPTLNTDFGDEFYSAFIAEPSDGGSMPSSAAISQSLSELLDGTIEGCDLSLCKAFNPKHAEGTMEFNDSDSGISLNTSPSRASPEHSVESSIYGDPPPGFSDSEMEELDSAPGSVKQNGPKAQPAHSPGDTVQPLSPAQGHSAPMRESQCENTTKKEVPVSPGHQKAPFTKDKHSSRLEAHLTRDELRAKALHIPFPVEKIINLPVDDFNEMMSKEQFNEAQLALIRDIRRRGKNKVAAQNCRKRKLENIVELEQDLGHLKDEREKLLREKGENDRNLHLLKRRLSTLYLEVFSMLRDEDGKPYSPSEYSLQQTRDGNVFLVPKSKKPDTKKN
The test can be described thus: Activation of Nrf2 in mouse BV-2 cells assessed as upregulation of HO-1 mRNA expression at 1 to 10 uM incubated for 3 hrs by RT-qPCR analysis relative to control. The test is classed as cell-based. Put shortly: (§1)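 BV-2 cells exposed to a range of concentrations for 3 h; HO-1, GCLM and GCLC mRNA quantified by RT-qPCR, normalized to β-actin; at least duplicate cultures, fold of untreated control ± SEM; paired t test.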

Test [2] addresses T1, Nuclear factor erythroid 2-related factor 2 (Mus musculus). In words: Activation of Nrf2 in mouse BV-2 cells assessed as upregulation of GCLM mRNA expression at 1 to 10 uM incubated for 3 hrs by RT-qPCR analysis relative to control. The class given is cell-based. Put shortly:
as §1

Test [3] has the same target. In words: Activation of Nrf2 in mouse BV-2 cells assessed as upregulation of GCLC mRNA expression at 1 to 10 uM incubated for 3 hrs by RT-qPCR analysis relative to control. The test is classed as cell-based. In short, it runs like this:
as §1

Test [4] has the same target. In words: Activation of Nrf2 in mouse BV-2 cells assessed as increase in GCLM level at 0.3 to 10 uM incubated for 12 hrs by Western blot analysis relative to control. The test is classed as cell-based. In short, it runs like this:
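BV-2 cells treated for 12 h; HO-1, GCLM, GCLC protein by Western blot, normalized to β-actin; at least duplicate cultures, fold induction over untreated control ± SEM; paired t test.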

For test [5] the target is unchanged. The test can be described thus: Activation of Nrf2 in mouse BV-2 cells assessed as increase in nuclear Nrf2 level by Western blot analysis. The test is classed as cell-based. In short, it runs like this:
(§2)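 BV-2 microglia treated 0.3–10 μM; Nrf2 measured by Western blot in nuclear extracts and whole-cell lysates; at least duplicate cultures, averaged, expressed as fold of untreated control ± SEM; paired t test.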

Test [6] shares this target. In words: Activation of Nrf2 in mouse BV-2 cells assessed as increase in total Nrf2 level at 0.3 uM by Western blot analysis relative to control. The test is classed as cell-based. In short, it runs like this:
as §2

The subject of test [7] is SH-SY5Y. In words: Antioxidant activity in human SH-SY5Y cells assessed as increase in NQO1 level at 0.3 to 3 uM incubated for 6 to 24 hrs by Western blot analysis relative to control. The class given is functional. In short, it runs like this:
(§3)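 SH-SY5Y neuroblastoma cells treated for 6 or 24 h, then harvested; NQO1, GCLM, GCLC protein by Western blot with β-actin loading control; at least duplicate cultures, averaged, fold of untreated control ± SEM; paired t test.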

Test [8] concerns BV-2. The test can be described thus: Antiinflammatory activity in mouse BV2 cells assessed as reduction in LPS-induced IL-1beta expression at 3 to 10 uM incubated for 6 hrs followed by LPS stimulation for 12 hrs by RT-qPCR analysis. The class given is functional, cell-based. Put shortly: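 BV-2 cells pretreated with compound 6 h, then stimulated with 1 μg/mL LPS for 12 h; protein and mRNA levels quantified relative to LPS-stimulated control; mean ± SD (n = 3); paired t test.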

Test [9] deals with BV-2. In words: Antiinflammatory activity in mouse BV2 cells assessed as reduction in LPS-induced NO production at 1 to 10 uM incubated for 24 hrs by ELISA. The class given is functional, cell-based. Put shortly: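 BV-2 cells given compound together with 1 μg/mL LPS for 24 h; mediator levels expressed relative to LPS-stimulated control ± SEM; at least duplicate cultures; paired t test.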

The test system of test [10] is Mus musculus. The test can be described thus: Anti-parkinson's activity in MPTP-induced C57Bl/6 mouse model of Parkinson's disease assessed as restoration of turning time at 20 mg/kg, po administered for 3 consecutive days prior and subsequent to MPTP administration (four injections of MPTP, 2 h intervals, 20 mg/kg, i.p. injection by vertical grid test. The class given is functional, organism-based. Put shortly: (§4)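 Mice dosed 20 mg/kg p.o. (or vehicle) for 3 consecutive days before and after MPTP (four i.p. injections, 20 mg/kg, 2 h apart); vertical grid test (turning, descent, total time) and coat-hanger scoring; n = 10–12 per group; mean ± SEM; one-way ANOVA with Tukey's test.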

Test [11] deals with Mus musculus. In words: Anti-parkinson's activity in MPTP-induced C57Bl/6 mouse model of Parkinson's disease assessed as restoration of total time at 20 mg/kg, po administered for 3 consecutive days prior and subsequent to MPTP administration (four injections of MPTP, 2 h intervals, 20 mg/kg, i.p. injection by vertical grid test. The class given is functional, organism-based. Put shortly:
as §4

The target of test [12] is T2, Nuclear factor erythroid 2-related factor 2 (Homo sapiens) (UniProt Q16236).
T2 sequence (whole entry): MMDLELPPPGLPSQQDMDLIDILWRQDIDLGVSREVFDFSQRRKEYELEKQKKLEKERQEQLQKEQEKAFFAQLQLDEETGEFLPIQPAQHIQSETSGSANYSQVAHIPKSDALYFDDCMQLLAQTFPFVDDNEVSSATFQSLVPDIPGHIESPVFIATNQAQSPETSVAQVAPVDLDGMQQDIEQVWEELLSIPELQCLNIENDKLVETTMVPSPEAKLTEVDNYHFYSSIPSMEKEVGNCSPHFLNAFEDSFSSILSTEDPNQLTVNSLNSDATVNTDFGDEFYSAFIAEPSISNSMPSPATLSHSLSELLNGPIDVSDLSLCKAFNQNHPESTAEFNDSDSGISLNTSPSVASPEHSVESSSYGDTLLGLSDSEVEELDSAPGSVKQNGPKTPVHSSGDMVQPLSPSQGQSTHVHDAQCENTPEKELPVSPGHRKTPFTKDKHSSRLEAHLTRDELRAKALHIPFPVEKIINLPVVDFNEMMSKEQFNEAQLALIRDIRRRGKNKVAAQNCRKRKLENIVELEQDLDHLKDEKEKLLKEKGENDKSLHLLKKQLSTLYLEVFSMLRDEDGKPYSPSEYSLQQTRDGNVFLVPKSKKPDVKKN
The test can be described thus: Activation of Nrf2 in human SH-SY5Y cells assessed as increase in GCLM level incubated for 6 to 24 hrs by Western blot analysis. The class given is cell-based. Put shortly:
as §3

The target in test [13] is T2, Nuclear factor erythroid 2-related factor 2 (Homo sapiens). The test can be described thus: Activation of Nrf2 in human SH-SY5Y cells assessed as increase in GCLC level incubated for 6 to 24 hrs by Western blot analysis. The class given is cell-based. Put shortly:
as §3

For the compound `COc1ccccc1OS(=O)(=O)/C=C/c1ccccc1Cl`, the fold change (FC) turned out to be 10.7 in test [1]; 5.3 in test [2]; 2.3 in test [3]; 5.6 in test [4]; 3.3 in [6]; 4.7 in test [7]. For the same compound, the Activity entry in [5], in [12] and in test [13] was “Dose-dependent effect” throughout. The result in test [8], in test [9], in test [10] and in test [11] was Active.
